# Source: ChEMBL document CHEMBL3608301, “Phenolic Compounds from Atriplex littoralis and Their Radiation-Mitigating Activity” (J Nat Prod, 2015)
# How the values were obtained:
# PBL [1] = test: Radioprotective activity in 2-Gy gamma irradiated human PBL assessed as incidence of micronuclei in 1000 binucleated cells at 4.7 uM treated for 2 to 19 hrs followed by compound washout measured after 72 hrs by cytochalasin-B-blocked micronucleus assay (reference value: 183 +/- 9.6); assay type: functional
# PBL [2] = test: Radioprotective activity in 2-Gy gamma irradiated human PBL assessed as frequency of micronuclei at 4.7 uM treated for 2 to 19 hrs followed by compound washout measured after 72 hrs by cytochalasin-B-blocked micronucleus assay relative to control; assay type: functional
# PBL [3] = test: Radioprotective activity in 2-Gy gamma irradiated human PBL assessed as binucleated cells with micronuclei at 4.7 uM treated for 2 to 19 hrs followed by compound washout measured after 72 hrs by cytochalasin-B-blocked micronucleus assay (reference value: 15.5 +/- 0.6%); assay type: functional
# PBL [4] = test: Radioprotective activity in 2-Gy gamma irradiated human PBL assessed as incidence of micronuclei in binucleated cells at 4.7 uM treated for 2 to 19 hrs followed by compound washout measured after 72 hrs by cytochalasin-B-blocked micronucleus assay (reference value: 1.2 +/- 0.03); assay type: functional
# PBL [5] = test: Toxicity in 2-Gy gamma irradiated human PBL assessed as cytokinesis-block proliferation index at 4.7 uM treated for 2 to 19 hrs followed by compound washout measured after 72 hrs (reference value: 1.6 +/- 0.1); assay type: cell-based
# PBL [6] = test: Toxicity in 2-Gy gamma irradiated human PBL assessed as cytokinesis-block proliferation index at 0.8 uM treated for 2 to 19 hrs followed by compound washout measured after 72 hrs (reference value: 1.6 +/- 0.1); assay type: cell-based
# PBL [7] = test: Radioprotective activity in 2-Gy gamma irradiated human PBL assessed as incidence of micronuclei in 1000 binucleated cells at 1.5 uM treated for 2 to 19 hrs followed by compound washout measured after 72 hrs by cytochalasin-B-blocked micronucleus assay (reference value: 183 +/- 9.6); assay type: functional
# How it was run: (§1)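 Venous blood from five healthy male volunteers was γ-irradiated at 2 Gy (0.45 Gy/min) at room temperature and cultured. Compounds (0.8−7.4 μM final) were added 2 to 19 h after irradiation, at 37 °C. Cultures were then rinsed and moved to fresh RPMI 1640 for 72 h. Cytokinesis-block micronucleus assay: ≥1000 binucleated cells scored per sample (Countryman–Heddle criteria). Controls were non-treated irradiated cultures; one-way ANOVA with Tukey test.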
# PBL [8] = test: Toxicity in 2-Gy gamma irradiated human PBL assessed as cytokinesis-block proliferation index at 3.1 uM treated for 2 to 19 hrs followed by compound washout measured after 72 hrs (reference value: 1.6 +/- 0.1); assay type: cell-based
# PBL [9] = test: Toxicity in 2-Gy gamma irradiated human PBL assessed as cytokinesis-block proliferation index at 1.5 uM treated for 2 to 19 hrs followed by compound washout measured after 72 hrs (reference value: 1.6 +/- 0.1); assay type: cell-based
# PBL [10] = test: Radioprotective activity in 2-Gy gamma irradiated human PBL assessed as incidence of micronuclei in binucleated cells at 0.8 uM treated for 2 to 19 hrs followed by compound washout measured after 72 hrs by cytochalasin-B-blocked micronucleus assay (reference value: 1.2 +/- 0.03); assay type: functional; how it was run: as §1
# PBL [11] = test: Radioprotective activity in 2-Gy gamma irradiated human PBL assessed as frequency of micronuclei at 3.1 uM treated for 2 to 19 hrs followed by compound washout measured after 72 hrs by cytochalasin-B-blocked micronucleus assay relative to control; assay type: functional; how it was run: as §1
# PBL [12] = test: Radioprotective activity in 2-Gy gamma irradiated human PBL assessed as binucleated cells with micronuclei at 3.1 uM treated for 2 to 19 hrs followed by compound washout measured after 72 hrs by cytochalasin-B-blocked micronucleus assay (reference value: 15.5 +/- 0.6%); assay type: functional; how it was run: as §1
# PBL [13] = test: Radioprotective activity in 2-Gy gamma irradiated human PBL assessed as incidence of micronuclei in binucleated cells at 3.1 uM treated for 2 to 19 hrs followed by compound washout measured after 72 hrs by cytochalasin-B-blocked micronucleus assay (reference value: 1.2 +/- 0.03); assay type: functional; how it was run: as §1
# PBL [14] = test: Radioprotective activity in 2-Gy gamma irradiated human PBL assessed as binucleated cells with micronuclei at 0.8 uM treated for 2 to 19 hrs followed by compound washout measured after 72 hrs by cytochalasin-B-blocked micronucleus assay (reference value: 15.5 +/- 0.6%); assay type: functional; how it was run: as §1
# PBL [15] = test: Radioprotective activity in 2-Gy gamma irradiated human PBL assessed as binucleated cells with micronuclei at 1.5 uM treated for 2 to 19 hrs followed by compound washout measured after 72 hrs by cytochalasin-B-blocked micronucleus assay (reference value: 15.5 +/- 0.6%); assay type: functional; how it was run: as §1
# PBL [16] = test: Radioprotective activity in 2-Gy gamma irradiated human PBL assessed as incidence of micronuclei in 1000 binucleated cells at 0.8 uM treated for 2 to 19 hrs followed by compound washout measured after 72 hrs by cytochalasin-B-blocked micronucleus assay (reference value: 183 +/- 9.6); assay type: functional; how it was run: as §1
# PBL [17] = test: Radioprotective activity in 2-Gy gamma irradiated human PBL assessed as incidence of micronuclei in binucleated cells at 1.5 uM treated for 2 to 19 hrs followed by compound washout measured after 72 hrs by cytochalasin-B-blocked micronucleus assay (reference value: 1.2 +/- 0.03); assay type: functional; how it was run: as §1
# PBL [18] = test: Radioprotective activity in 2-Gy gamma irradiated human PBL assessed as frequency of micronuclei at 0.8 uM treated for 2 to 19 hrs followed by compound washout measured after 72 hrs by cytochalasin-B-blocked micronucleus assay relative to control; assay type: functional; how it was run: as §1
# PBL [19] = test: Radioprotective activity in 2-Gy gamma irradiated human PBL assessed as incidence of micronuclei in 1000 binucleated cells at 3.1 uM treated for 2 to 19 hrs followed by compound washout measured after 72 hrs by cytochalasin-B-blocked micronucleus assay (reference value: 183 +/- 9.6); assay type: functional; how it was run: as §1
# PBL [20] = test: Radioprotective activity in 2-Gy gamma irradiated human PBL assessed as frequency of micronuclei at 1.5 uM treated for 2 to 19 hrs followed by compound washout measured after 72 hrs by cytochalasin-B-blocked micronucleus assay relative to control; assay type: functional; how it was run: as §1
SMILES,Activity (PBL [1]),Activity (PBL [2]),Activity (PBL [3]),Activity (PBL [4]),Activity (PBL [5]),Activity (PBL [6]),Activity (PBL [7]),Activity (PBL [8]),Activity (PBL [9]),Activity (PBL [10]),Activity (PBL [11]),Activity (PBL [12]),Activity (PBL [13]),Activity (PBL [14]),Activity (PBL [15]),Activity (PBL [16]),Activity (PBL [17]),Activity (PBL [18]),Activity (PBL [19]),Activity (PBL [20])
NCCCNCCSP(=O)(O)O [AMIFOSTINE],166,90.7%,13.9%,1.2,1.6,–,–,–,–,–,–,–,–,–,–,–,–,–,–,–
COc1cc(-c2oc3cc4c(c(O)c3c(=O)c2O[C@@H]2O[C@H](CO[C@@H]3O[C@@H](C)[C@H](O)[C@@H](O)[C@H]3O)[C@@H](O)[C@H](O)[C@H]2O)OCO4)ccc1O,–,–,–,–,–,1.6,131.3,1.6,1.6,1.2,77.3%,11.7%,1.2,11.2%,10.8%,126.6,1.2,69.2%,141.4,71.7%
C[C@@H]1O[C@@H](O[C@H]2[C@H](Oc3c(-c4ccc(O)c(O)c4)oc4cc5c(c(O)c4c3=O)OCO5)O[C@H](CO)[C@@H](O)[C@@H]2O)[C@H](O)[C@H](O)[C@H]1O,–,–,–,–,–,1.7,178.8,1.7,1.7,1.2,102.2%,15.3%,1.2,15.1%,14.1%,181,1.3,98.9%,187,97.7%
